Results published in ChEMBL document CHEMBL1153856, “Synthesis and spectral characterization of a new class of N-(N-methylpiperazinoacetyl)-2,6-diarylpiperidin-4-ones: antimicrobial, analgesic and antipyretic studies” (2009).
≈ marks a conversion by molar mass, not a printed value.

Tests used:
Type in all cases: functional
Mus musculus [1] = experiment: Analgesic activity in albino mouse assessed as inhibition of acetic acid-induced writhing response at 60 mg/kg, po administered 1 hr prior to acetic acid challenge relative to control
In short: (§1)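 Albino mice of both sexes, 20–25 g, n = 6 per group. Doses of 30, 60 or 90 mg/kg were given orally as suspensions in 1% sodium CMC. 1 h later, 1% acetic acid in normal saline (10 mL/kg) was injected ip. Complete extension of either hind limb counted as a writhe. Counting started 5 min after injection and ran 30 min. Results are % inhibition = [1 − T/C] × 100 versus vehicle controls, mean ± SEM.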

Mus musculus [2] = experiment: Analgesic activity in albino mouse assessed as inhibition of acetic acid-induced writhing response at 90 mg/kg, po administered 1 hr prior to acetic acid challenge relative to control; in short: as §1
Mus musculus [3] = experiment: Analgesic activity in albino mouse assessed as inhibition of acetic acid-induced writhing response at 30 mg/kg, po administered 1 hr prior to acetic acid challenge relative to control; in short: as §1
Rattus norvegicus [4] = experiment: Antipyretic activity against brewer's yeast-induced hyperthermia in Wistar rat assessed as change in rectal temperature at 30 mg/kg, po after 120 mins
In short: (§2)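 Wistar rats of both sexes, 200–250 g, received brewer's yeast in normal saline sc. Rectal temperature was taken with a digital thermometer (precision 0.1 °C). At 18 h, rats whose temperature had risen 0.3–0.5 °C were selected. Test compounds (30 or 60 mg/kg) or indomethacin (5 mg/kg) were given orally in 1% CMC; controls received vehicle only. Temperature was measured at 30, 60, 90, 120 and 150 min, mean ± SEM.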

Rattus norvegicus [5] = experiment: Antipyretic activity against brewer's yeast-induced hyperthermia in Wistar rat assessed as change in rectal temperature at 30 mg/kg, po after 60 mins; in short: as §2
Pseudomonas aeruginosa = experiment: Antimicrobial activity against Pseudomonas aeruginosa after 24 hrs by twofold serial dilution method
In short: (§3)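 Twofold serial broth dilution in nutrient broth at pH 7.4 ± 0.2. Compound stocks were 1 mg/mL in DMSO, diluted 1:5 into seeded broth, then six serial dilutions. Inocula came from 24 h nutrient-agar cultures, final 10⁵ cfu/mL. Incubation was 37 ± 1 °C for 24 h, with growth and solvent controls. MIC was read visually; ciprofloxacin was the standard.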

Rattus norvegicus [6] = experiment: Antipyretic activity against brewer's yeast-induced hyperthermia in Wistar rat assessed as change in rectal temperature at 60 mg/kg, po after 120 mins; in short: as §2
Rattus norvegicus [7] = experiment: Antipyretic activity against brewer's yeast-induced hyperthermia in Wistar rat assessed as change in rectal temperature at 60 mg/kg, po after 60 mins; in short: as §2
Staphylococcus aureus = experiment: Antimicrobial activity against Staphylococcus aureus after 24 hrs by twofold serial dilution method; in short: as §3
Rattus norvegicus [8] = experiment: Antipyretic activity against brewer's yeast-induced hyperthermia in Wistar rat assessed as change in rectal temperature at 30 mg/kg, po after 30 mins; in short: as §2
Rattus norvegicus [9] = experiment: Antipyretic activity against brewer's yeast-induced hyperthermia in Wistar rat assessed as change in rectal temperature at 30 mg/kg, po after 90 mins; in short: as §2
Candida albicans = experiment: Antimicrobial activity against Candida albicans after 72 to 96 hrs by twofold serial dilution method
In short: (§4)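 Twofold serial broth dilution in Sabouraud dextrose broth at pH 5.6. Spores came from 1–7-day Sabouraud agar slants, final inoculum 1.1–1.5 × 10² cfu/mL. Compound stocks were 1 mg/mL in DMSO, diluted 1:5 into seeded broth, then six serial dilutions. Incubation was 28 ± 1 °C for 72–96 h, with growth and solvent controls. MIC was read visually; amphotericin B was the standard.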

[10] = tested on: Salmonella enterica subsp. enterica serovar Typhi str. CT18; experiment: Antimicrobial activity against Salmonella typhi after 24 hrs by twofold serial dilution method; in short: as §3
Rattus norvegicus [11] = experiment: Antipyretic activity against brewer's yeast-induced hyperthermia in Wistar rat assessed as change in rectal temperature at 60 mg/kg, po after 150 mins; in short: as §2
Aspergillus niger = experiment: Antimicrobial activity against Aspergillus niger after 72 to 96 hrs by twofold serial dilution method; in short: as §4
Rattus norvegicus [12] = experiment: Antipyretic activity against brewer's yeast-induced hyperthermia in Wistar rat assessed as change in rectal temperature at 60 mg/kg, po after 90 mins; in short: as §2
Escherichia coli = experiment: Antimicrobial activity against Escherichia coli after 24 hrs by twofold serial dilution method; in short: as §3
Klebsiella pneumoniae = experiment: Antimicrobial activity against Klebsiella pneumoniae after 24 hrs by twofold serial dilution method; in short: as §3
Rattus norvegicus [13] = experiment: Antipyretic activity against brewer's yeast-induced hyperthermia in Wistar rat assessed as change in rectal temperature at 30 mg/kg, po after 150 mins; in short: as §2
Rattus norvegicus [14] = experiment: Antipyretic activity against brewer's yeast-induced hyperthermia in Wistar rat assessed as change in rectal temperature at 60 mg/kg, po after 30 mins; in short: as §2
Rhizopus = experiment: Antimicrobial activity against Rhizopus sp. after 72 to 96 hrs by twofold serial dilution method; in short: as §4
Aspergillus flavus = experiment: Antimicrobial activity against Aspergillus flavus after 72 to 96 hrs by twofold serial dilution method; in short: as §4

## CC(=O)Oc1ccccc1C(=O)O [ASPIRIN]
Mus musculus [1]
  inhibition in vivo at 60 mg/kg: 57.9%
Mus musculus [2]
  inhibition in vivo at 90 mg/kg: 38.6%
Mus musculus [3]
  inhibition in vivo at 30 mg/kg: 44.8%

## CC1C(=O)C(C)C(c2ccccc2)N(C(=O)CN2CCN(C)CC2)C1c1ccccc1 (centres undefined)
Rattus norvegicus [4]
  Activity: 38.85 °C
Rattus norvegicus [5]
  Activity: 38 °C
Pseudomonas aeruginosa
  MIC: 50 µg/mL (≈ 119 µM)
Rattus norvegicus [6]
  Activity: 37.7 °C
Rattus norvegicus [7]
  Activity: 37.95 °C
Staphylococcus aureus
  MIC: 50 µg/mL (≈ 119 µM)
Rattus norvegicus [8]
  Activity: 38.11 °C
Rattus norvegicus [9]
  Activity: 38.95 °C
Mus musculus [1]
  inhibition in vivo at 60 mg/kg: 24.1%
Candida albicans
  MIC: 100 µg/mL (≈ 238 µM)
[10]
  MIC: 25 µg/mL (≈ 59.6 µM)
Rattus norvegicus [11]
  Activity: 37.55 °C
Mus musculus [2]
  inhibition in vivo at 90 mg/kg: 13.9%
Mus musculus [3]
  inhibition in vivo at 30 mg/kg: 17.4%
Aspergillus niger
  MIC: 50 µg/mL (≈ 119 µM)
Rattus norvegicus [12]
  Activity: 37.9 °C
Escherichia coli
  MIC: 100 µg/mL (≈ 238 µM)
Klebsiella pneumoniae
  MIC: 12.5 µg/mL (≈ 29.8 µM)
Rattus norvegicus [13]
  Activity: 38.7 °C
Rattus norvegicus [14]
  Activity: 38.1 °C
Rhizopus
  MIC: 50 µg/mL (≈ 119 µM)
Aspergillus flavus
  MIC: 50 µg/mL (≈ 119 µM)

## CC(C)C1C(=O)CC(c2ccccc2)N(C(=O)CN2CCN(C)CC2)C1c1ccccc1 (centres undefined)
Rattus norvegicus [4]
  Activity: 38.96 °C
Rattus norvegicus [5]
  Activity: 38.1 °C
Pseudomonas aeruginosa
  MIC: 100 µg/mL (≈ 231 µM)
Rattus norvegicus [6]
  Activity: 38.9 °C
Rattus norvegicus [7]
  Activity: 38.01 °C
Staphylococcus aureus
  MIC: 200 µg/mL (≈ 461 µM)
Rattus norvegicus [8]
  Activity: 38.15 °C
Rattus norvegicus [9]
  Activity: 38.01 °C
Mus musculus [1]
  inhibition in vivo at 60 mg/kg: 18.1%
Candida albicans
  MIC: 200 µg/mL (≈ 461 µM)
[10]
  MIC: 50 µg/mL (≈ 115 µM)
Rattus norvegicus [11]
  Activity: 38.75 °C
Mus musculus [2]
  inhibition in vivo at 90 mg/kg: 2.2%
Mus musculus [3]
  inhibition in vivo at 30 mg/kg: 5.6%
Aspergillus niger
  MIC: 100 µg/mL (≈ 231 µM)
Rattus norvegicus [12]
  Activity: 38.95 °C
Escherichia coli
  MIC: 100 µg/mL (≈ 231 µM)
Klebsiella pneumoniae
  MIC: 200 µg/mL (≈ 461 µM)
Rattus norvegicus [13]
  Activity: 38.9 °C
Rattus norvegicus [14]
  Activity: 38.05 °C
Rhizopus
  MIC: 50 µg/mL (≈ 115 µM)
Aspergillus flavus
  MIC: 100 µg/mL (≈ 231 µM)

## CCC1C(=O)CC(c2ccccc2)N(C(=O)CN2CCN(C)CC2)C1c1ccccc1 (centres undefined)
Rattus norvegicus [4]
  Activity: 38.01 °C
Rattus norvegicus [5]
  Activity: 38.22 °C
Pseudomonas aeruginosa
  MIC: 200 µg/mL (≈ 477 µM)
Rattus norvegicus [6]
  Activity: 38.95 °C
Rattus norvegicus [7]
  Activity: 38.2 °C
Staphylococcus aureus
  MIC: 100 µg/mL (≈ 238 µM)
Rattus norvegicus [8]
  Activity: 38.27 °C
Rattus norvegicus [9]
  Activity: 38.15 °C
Mus musculus [1]
  inhibition in vivo at 60 mg/kg: 4.5%
Candida albicans
  MIC: 100 µg/mL (≈ 238 µM)
[10]
  MIC: 100 µg/mL (≈ 238 µM)
Rattus norvegicus [11]
  Activity: 38.9 °C
Mus musculus [2]
  inhibition in vivo at 90 mg/kg: 1.2%
Mus musculus [3]
  inhibition in vivo at 30 mg/kg: 8%
Aspergillus niger
  MIC: 200 µg/mL (≈ 477 µM)
Rattus norvegicus [12]
  Activity: 38.1 °C
Escherichia coli
  MIC: > 200 µg/mL
Klebsiella pneumoniae
  MIC: 50 µg/mL (≈ 119 µM)
Rattus norvegicus [13]
  Activity: 38.98 °C
Rattus norvegicus [14]
  Activity: 38.25 °C
Rhizopus
  MIC: > 200 µg/mL
Aspergillus flavus
  MIC: > 200 µg/mL

## CC1C(=O)CC(c2ccccc2)N(C(=O)CN2CCN(C)CC2)C1c1ccccc1 (centres undefined)
Rattus norvegicus [4]
  Activity: 38.03 °C
Rattus norvegicus [5]
  Activity: 38.2 °C
Pseudomonas aeruginosa
  MIC: > 200 µg/mL
Rattus norvegicus [6]
  Activity: 38.01 °C
Rattus norvegicus [7]
  Activity: 38.1 °C
Staphylococcus aureus
  MIC: > 200 µg/mL
Rattus norvegicus [8]
  Activity: 38.25 °C
Rattus norvegicus [9]
  Activity: 38.1 °C
Mus musculus [1]
  inhibition in vivo at 60 mg/kg: 15.6%
Candida albicans
  MIC: > 200 µg/mL
[10]
  MIC: 200 µg/mL (≈ 493 µM)
Rattus norvegicus [11]
  Activity: 38.95 °C
Mus musculus [2]
  inhibition in vivo at 90 mg/kg: 17.7%
Mus musculus [3]
  inhibition in vivo at 30 mg/kg: 6.3%
Aspergillus niger
  MIC: 100 µg/mL (≈ 247 µM)
Rattus norvegicus [12]
  Activity: 38.02 °C
Escherichia coli
  MIC: 100 µg/mL (≈ 247 µM)
Klebsiella pneumoniae
  MIC: 200 µg/mL (≈ 493 µM)
Rattus norvegicus [13]
  Activity: 38.01 °C
Rattus norvegicus [14]
  Activity: 38.2 °C
Rhizopus
  MIC: > 200 µg/mL
Aspergillus flavus
  MIC: 100 µg/mL (≈ 247 µM)

## O=C(O)c1cn(C2CC2)c2cc(N3CCNCC3)c(F)cc2c1=O [CIPROFLOXACIN]
[10]
  MIC: 50 µg/mL (≈ 151 µM)
Escherichia coli
  MIC: 25 µg/mL (≈ 75.4 µM)
Klebsiella pneumoniae
  MIC: 25 µg/mL (≈ 75.4 µM)
